From PubChem BioAssay
RGS4 act: RGS4 potentiation or activation. HEK293 M3R/inducible RGS4, carbachol calcium flux Fluo4; active compounds read low. B-score at 10 µM. 0.92% of 310,000 active. AID 463111;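 active = B-score of the integrated calcium signal more than 4 SD below the library mean, with starting fluorescence not abnormally high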;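 also: negative B-score means reduced calcium response which marks RGS4 activation or potentiation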
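Detection: kinetic calcium fluorescence imaging with Fluo4-AM dye, 2 µM / Material: HEK293 cells with stable M3R and inducible RGS4 / Schedule: recording 10 s baseline at 1 Hz, 100 s post-agonist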
RGS4 block: human RGS4 inhibition | P49798 | HEK293 M3R/RGS4 inducible, Fluo-4 calcium flux; active compounds read high; triggered by carbachol at its EC20 | B-score at 10 µM | 0.45% of 310,000 active | AID 463165;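 active = B-score, a plate-corrected calcium signal, over three deviations above library mean, with baseline fluorescence within five deviations of library mean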;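 also: RGS4 expression induced by doxycycline in cells with stable M3 receptor; B-score is computed from the integrated fluorescence ratio over baseline after carbachol; higher B-score means a larger calcium signal and so more RGS4 inhibition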
Target sequence (P49798 whole entry, looked up): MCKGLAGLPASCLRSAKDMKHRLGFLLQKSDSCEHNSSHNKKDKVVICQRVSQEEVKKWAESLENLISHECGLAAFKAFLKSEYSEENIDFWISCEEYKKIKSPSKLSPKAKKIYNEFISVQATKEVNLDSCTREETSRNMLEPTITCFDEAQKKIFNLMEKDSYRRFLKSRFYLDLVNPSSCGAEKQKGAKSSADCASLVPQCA
MrgX1 ag: agonists of human MrgX1 receptor; Q96LB2; MrgX1-HEK293 cells, Fluo-4 calcium fluorescence, agonist mode; active compounds read high; B-score at 10 µM; 0.44% of 310,000 active; AID 588627;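 active = calcium response B-score plate-corrected fluorescence ratio at least 3 library SD, with starting fluorescence B-score inside 5 SD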
Target sequence (Q96LB2 whole entry, looked up): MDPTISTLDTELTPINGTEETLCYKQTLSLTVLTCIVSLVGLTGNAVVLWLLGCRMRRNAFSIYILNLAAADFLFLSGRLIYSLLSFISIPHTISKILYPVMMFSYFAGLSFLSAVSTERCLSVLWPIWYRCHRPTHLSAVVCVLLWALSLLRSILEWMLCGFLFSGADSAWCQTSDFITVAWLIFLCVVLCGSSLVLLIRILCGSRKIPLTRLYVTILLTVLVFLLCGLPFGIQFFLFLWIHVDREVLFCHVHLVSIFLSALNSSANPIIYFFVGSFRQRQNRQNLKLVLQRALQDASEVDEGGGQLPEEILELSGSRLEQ
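Test system: Stable human MrgX1 HEK293 cell line | Schedule: Overnight plating before 1 h dye loading | Read-out basis: Baseline-normalised fluorescence change ratio, B-scored | Detection: Kinetic calcium dye fluorescence, Fluo-4 NW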
MrgX1 PAM: allosterically activates human MrgX1 receptor signaling | B-score at 10 µM | 0.63% of 310,000 active | MrgX1-HEK293, Fluo-4 calcium flux, FDSS; active compounds read high;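 active = plate-corrected calcium response at least 3 library SD above typical, normal starting fluorescence, not activating the receptor alone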;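 also: compound read alongside a low EC10 to EC30 dose of BAM8-22 agonist; peak minus trough fluorescence over baseline measured at the second addition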
MrgX1 antag: human MrgX1 receptor antagonism, primary screen | MRGX1-HEK293 calcium flux, Fluo-4, BAM8-22 antagonism; active compounds read low | B-score at 10 µM | 1.3% of 310,000 active;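 active = calcium-response B-score plate-corrected more than 3 library SD below zero, starting fluorescence within 5 deviations, no agonist response on first addition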;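 also: peak minus trough fluorescence over baseline after final BAM8-22 challenge near maximal dose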
* = called active by the depositor; i = inactive; . = no result given. A selection: hits, their analogues and other compounds. The true share with any hit is near 3.5%.

SMILES | RGS4 act | RGS4 block | MrgX1 ag | MrgX1 PAM | MrgX1 antag
CC(C)(C)C(=O)NCCCc1nc2ccccc2n1CCCOc1ccc(Cl)cc1 | i | i | i | i | -5.1*
Cc1ccc2cc(CN(CCc3ccccc3)C(=S)NCCCN(C)C)c(=O)[nH]c2c1 | i | i | i | 6.6* | i
CCOc1ccccc1N1C(=O)CC(Nc2ccc(N3CCOCC3)cc2)C1=O (stereo unspecified) | i | i | i | i | -4.5*
COc1cc(N2CCCC2)c(OC)cc1/C=C1/NC(=S)NC1=O | i | i | i | i | -5.4*
O=C(Nc1ccon1)c1csc2c1CCCC2 | i | i | i | i | i
O=C(CCc1nnc2ccc(NCc3ccccc3)nn12)NC1CCCCC1 | i | i | i | i | i
Cn1c(=O)c([N+](=O)[O-])c(-n2cnc3ccccc32)c2ccccc21 | i | i | 27* | i | i
O=C(CNC(=O)c1ccc2ccccc2c1)OCC(=O)N1CCN(S(=O)(=O)c2ccc3ccccc3c2)CC1 | i | i | i | i | i
CC[C@H]1OC(=O)[C@H](C)[C@@H](O[C@H]2C[C@@](C)(OC)[C@@H](O)[C@H](C)O2)[C@H](C)[C@@H](O[C@@H]2O[C@H](C)C[C@H](N(C)C)[C@H]2O)[C@](C)(O)C[C@@H](C)C(=O)[C@H](C)[C@@H](O)[C@]1(C)O | i | i | i | i | i
OC(CNCc1ccc(Cl)cc1)C(F)(F)F (stereo unspecified) | i | i | i | i | i
COc1ccccc1C(=O)NCCc1nc2ccccc2[nH]1 | i | i | i | i | i
CCn1c(SCC(=O)Nc2ccc(F)cc2)nnc1-c1cnccn1 | i | i | i | i | i
CCCCCCCCNC(=O)/C(C#N)=C/c1ccccc1[N+](=O)[O-] | -7.9* | i | i | i | i
O=C(COC(=O)c1n[nH]c2ccccc12)c1cccc(Br)c1 | i | i | i | i | -5.4*
CC(=O)C1=C(c2ccccc2)NC(=O)NC1c1ccccc1 (stereo unspecified) | i | i | i | i | i
Cn1c(-c2c(N)n(CCCc3ccccc3)c3nc4ccccc4nc23)nc2ccccc21 | i | i | . | . | .
CCC(NC(C)C)C(O)c1ccc(O)c2[nH]c(=O)ccc12 (stereo unspecified) | i | i | 28* | i | i
COn1c(-c2ccccc2)c(C=O)c2ccccc21 | i | i | i | 19* | i
COc1ccc(S(=O)(=O)Cc2ccc(C(=O)N3CCN(c4cc(Cl)ccc4C)CC3)o2)cc1 | -8.2* | i | i | i | i
Cc1cc2oc(=O)cc(CN(C)Cc3ccccc3F)c2cc1Cl | -7* | i | i | i | i
C=C(C)COc1ccc(-c2ncnc(C(F)(F)F)c2-c2ccc(OC)cc2)c(O)c1 | -7.1* | i | i | i | i
CC1(C)OC(=O)C(=CNc2ccccc2)C(=O)O1 | i | i | i | i | -7.3*
CCN1/C(=C/c2sc(-c3ccccc3C)c[n+]2C)Sc2ccccc21 | -7.4* | i | . | . | .
S=C(Nc1ccccc1Cl)Nc1ccc(Cl)cc1Cl | i | i | i | i | i
COC(=O)C1CN(C(=O)C(C)Oc2ccccc2Cl)c2ccccc2O1 (stereo unspecified) | i | i | i | i | i
SMILES | RGS4 act | RGS4 block | MrgX1 ag | MrgX1 PAM | MrgX1 antag
COc1ccc(C(=O)c2sc3nc(-c4ccccc4)ccc3c2N)cc1 | i | i | i | 11* | i
COc1cccc(Nc2c([N+](=O)[O-])cncc2[N+](=O)[O-])c1 | i | i | 31* | i | i
COc1cccc2cc(-c3cn4cccc(C)c4n3)c(=O)oc12 | i | i | 38* | i | i
N#C/C(=C(/O)CSc1ncn[nH]1)c1nc2ccccc2[nH]1 | i | i | i | i | -6.1*
COc1ccccc1NS(=O)(=O)c1cc(C(=O)N2CC(C)CC(C)C2)ccc1C (stereo unspecified) | i | i | i | i | i
CC(C)C1OC2c3cccc4cccc(c34)C2N1c1ccccc1 (stereo unspecified) | i | i | 39* | i | i
Cc1ccc2nc(-c3ccccc3)cc(C(=O)N3CCN(c4ccccc4O)CC3)c2c1 | -8.6* | i | i | i | i
Cc1nn(CCCC(=O)NCCc2ccccc2)c(C)c1[N+](=O)[O-] | i | i | i | 7.2* | i
O=C(CSc1nnc(-c2ccccc2Cl)o1)Nc1ccccn1 | i | i | i | i | i
O=C(NN1C(=O)/C(=C/c2ccc(O)c([N+](=O)[O-])c2)SC1=S)c1ccccc1Cl | i | i | i | i | i
CCCCCCOc1ccc(/C(C)=N/NC2=NCCN2)cc1[N+](=O)[O-] | i | i | i | i | i
O=C(OCc1ccc([N+](=O)[O-])cc1)c1ccc2ccccc2n1 | i | i | i | i | i
COc1ccccc1N/C=C/c1onc(C)c1[N+](=O)[O-] | i | i | i | i | -6.5*
COc1ccc(C(CNC(=O)c2ccc(-c3ccccc3Cl)o2)N2CCOCC2)cc1 (stereo unspecified) | i | i | i | i | i
CCc1cc(C(=O)OCC(=O)N2CCC(c3ccccc3)=N2)sc1C | -7.2* | i | i | i | i
C=CCn1c(SCC(=O)N2CCOCC2)nnc1C(C)NC(=O)c1ccccc1 (stereo unspecified) | i | i | i | i | -5.4*
CN(C)C(=O)c1ccc(-n2cccn2)nc1 | i | i | i | i | i
COc1cc(-c2nc3cc(C)ccn3c2NC2CCCCC2)ccc1-c1ccc(C(C)=O)cc1 | i | i | i | i | i
CCn1c(=O)n(CCc2ccccc2)c(=O)c2c3c(sc21)CCCC3 | i | i | i | i | i
COc1ccc(NC(=O)C(=O)NCC(=O)Nc2cc(OC)ccc2OC)cc1 | i | i | i | i | i
CCCNC(=O)OC[C@H]1O[C@H](CCO/N=C(\C)CCN2CCc3nc(-c4ccccc4)c(-c4ccccc4)cc3C2)C=C[C@@H]1Oc1ccc(OC)cc1 | -8.1* | i | i | i | i
COc1ccc(Nc2nnc(SCc3cc([N+](=O)[O-])cc4c3OCOC4)s2)cc1 | i | i | i | i | -4.6*
